According to ChEMBL document CHEMBL1800068 (J Med Chem, 2011):
Active and inactive are the calls of the source. The calls are words filed in the database; no cut-off is given here.

Experiments:
[1] = molecular target: T1, Retinol-binding protein 4 (Homo sapiens, UniProt P02753); assay: Binding affinity to His-tagged recombinant human sRBP expressed in Escherichia coli BL21(DE3) assessed as disruption of sRBP-TTR protein interaction after 1 hr by SDS-PAGE and silver staining method
Summary of the method: (§1)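 Compound was 100 μM, or 1, 10, 20, 50 and 100 μM for dose–response. Control was 10 μM ROH with no compound. Released free sRBP in the flow-through was analysed by SDS-PAGE; each run done at least three times.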

[2] = molecular target: T1, Retinol-binding protein 4; assay: Binding affinity to His-tagged recombinant human sRBP expressed in Escherichia coli BL21(DE3) assessed as disruption of sRBP-TTR protein interaction at 1 to 100 uM after 1 hr by SDS-PAGE and silver staining method; summary of the method: as §1
[3] = molecular target: T1, Retinol-binding protein 4; assay: Binding affinity to His-tagged recombinant human sRBP expressed in Pichia pastoris assessed as apparent dissociation constant after 5 mins by fluorescence spectrophotometric analysis; conditions: read-out: Kd(app)
[4] = molecular target: T1, Retinol-binding protein 4; assay: Antagonist activity at His-tagged recombinant human sRBP […] assessed as disruption of ROH-sRBP-TTR protein interaction after 2 hr by TR-FRET assay relative to control; type: functional
Summary of the method: (§2)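 Apo His-sRBP (P. pastoris-expressed), 5 nM, with 100 nM biotinylated native TTR, 100 nM streptavidin-APC and 1 nM europium anti-His antibody. Inhibitor held at 10 μM while ROH was titrated, in 20 mM Tris-HCl pH 7.4, 150 mM NaCl, 1 mM EDTA, 0.01% BSA, 0.02% Tween 20.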

[5] = molecular target: T1, Retinol-binding protein 4; assay: Binding affinity to immobilized His-tagged recombinant human sRBP assessed as inhibition of sRBP and detergent treated HEK293 membrane interaction at 10 uM after 1 hr by surface plasmon resonance assay
[6] = molecular target: T1, Retinol-binding protein 4; assay: Antagonist activity at His-tagged recombinant human sRBP […] assessed as disruption of ROH-sRBP-TTR protein interaction after 2 hr by TR-FRET assay; type: functional; summary of the method: as §2
[7] = molecular target: T1, Retinol-binding protein 4; assay: Antagonist activity at His-tagged recombinant human sRBP expressed in Escherichia coli BL21(DE3) assessed as disruption of sRBP-TTR protein interaction after 2 hr by surface plasmon resonance assay; type: functional
Summary of the method: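 SPR run at 25 °C on a Ni-NTA chip in HBS with 50 μM EDTA at 10 μL/min. Nickel activation, 5 min capture of 200 nM His-sRBP, 1 min compound pulse, then 5 min injection of 1 μM native untagged TTR preincubated with compound at 10 μM. Reference-surface corrected; regenerated with 0.3 mM EDTA; repeated three to five times.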

[8] = molecular target: T1, Retinol-binding protein 4; assay: Binding affinity to His-tagged recombinant human sRBP expressed in Escherichia coli BL21(DE3) assessed as disruption of sRBP-TTR protein interaction at 100 uM after 1 hr by SDS-PAGE and silver staining method relative to 10 uM ROH; summary of the method: as §1

Activity [1] | Activity [2] | SMILES | further results
Active |  | CC(CCCC(C)CC(=O)Nc1ccc(O)cc1)CCC1C(C)CCCC1(C)C (stereo not drawn) | 
Active |  | CC1=C(/C=C/C(C)=C/C=C/C(C)=C/C(=O)Nc2ccc(OCC(=O)O)cc2)C(C)(C)CCC1 | 
Active |  | CC1=C(/C=C/C(C)=C/C=C/C(C)=C/C(=O)N2CCN(c3ccc(C)cc3)CC2)C(C)(C)CCC1 | 
Active |  | CC1=C(/C=C/C(C)=C/C=C/C(C)=C/C(=O)NCCC(C)(C)C)C(C)(C)CCC1 | 
Active |  | CC1=C(/C=C/C(C)=C/C=C/C(C)=C/C(=O)N2CCC(Cc3ccccc3)CC2)C(C)(C)CCC1 | 
Active |  | CCOc1ccc(NC(=O)/C=C(C)/C=C/C=C(C)/C=C/C2=C(C)CCCC2(C)C)cc1 | 
 | inactive | COCCC(=O)Nc1ccc(O)cc1 | 
Active |  | CC1=C(/C=C/C(C)=C/C=C/C(C)=C/C(=O)NCCCOc2ccccc2)C(C)(C)CCC1 | 
 | inactive | COCCOCC(=O)Nc1ccc(O)cc1 | 
 | inactive | CC(C)(C)C(=O)Nc1ccc(O)cc1 | 
Dose-dependent effect |  | CC1=C(/C=C/C(C)=C/C=C/C(C)=C/C(=O)Nc2ccc(N(C)C)cc2)C(C)(C)CCC1 | Kd [3]: 98 nM; Ratio EC50 [4]: 15; Activity [5]: Active; EC50 [6]: 954 nM
Active |  | CC1=C(/C=C/C(C)=C/C=C/C(C)=C/C(=O)NCC(O)CO)C(C)(C)CCC1 (stereo not drawn) | Kd [3]: 178 nM; Ratio EC50 [4]: 2; Activity [5]: Active; EC50 [6]: 171 nM
 | inactive | CC(C)=CCC/C(C)=C/C(=O)Nc1ccc(O)cc1 | 
Active |  | CC1=C(/C=C/C(C)=C/C=C/C(C)=C/C(=O)N2CCCCC2)C(C)(C)CCC1 | 
 | inactive | O=C(Cc1ccccc1)Nc1ccc(O)cc1 | 
Active |  | CC1=C(/C=C/C(C)=C/C=C/C(C)=C/C(=O)NCc2ccccn2)C(C)(C)CCC1 | 
 | inactive | CC(C)CC(=O)Nc1ccc(O)cc1 | 
Active |  | CC1=C(/C=C/C(C)=C/C=C/C(C)=C/C(=O)N2CCC3CCCCC3C2)C(C)(C)CCC1 (stereo not drawn) | 
Active |  | CC1=C(/C=C/C(C)=C/C=C/C(C)=C/C(=O)NCc2cccnc2)C(C)(C)CCC1 | 
Active |  | CC1=C(/C=C/C(C)=C/C=C/C(C)=C/C(=O)N2CCCCCC2)C(C)(C)CCC1 | 
Active |  | CC1=C(/C=C/C(C)=C/C=C/C(C)=C/C(=O)N2CCC(O)(c3ccccc3)CC2)C(C)(C)CCC1 | 
 | inactive | CC(C)CCCC(=O)Nc1ccc(O)cc1 | 
Active |  | CC1=C(/C=C/C(C)=C/C=C/C(C)=C/C(=O)N2CCC(O)CC2)C(C)(C)CCC1 | 

Activity [1] | Activity [2] | SMILES | further results
Active |  | COC(=O)COc1ccc(NC(=O)/C=C(C)/C=C/C=C(C)/C=C/C2=C(C)CCCC2(C)C)cc1 | Kd [3]: 131 nM; Activity [7]: inactive; Ratio EC50 [4]: 15; Activity [5]: Active; EC50 [6]: 1260 nM
Active |  | CC1=C(/C=C/C(C)=C/C=C/C(C)=C/C(=O)Nc2ccc(OCC(=O)N3CCCCC3)cc2)C(C)(C)CCC1 | 
Active |  | CC1=C(/C=C/C(C)=C/C=C/C(C)=C/C(=O)N2CCC(F)CC2)C(C)(C)CCC1 | 
 | inactive | CC(C)c1ccc(CCCC(=O)Nc2ccc(O)cc2)cc1 | 
 | inactive | CC(C)c1ccc(CCC(=O)Nc2ccc(O)cc2)cc1 | 
Active |  | CC1=C(/C=C/C(C)=C/C=C/C(C)=C/C(=O)NCCO)C(C)(C)CCC1 | Kd [3]: 214 nM; Ratio EC50 [4]: 2; Activity [5]: Active; EC50 [6]: 145 nM
Active |  | COCCOc1ccc(NC(=O)/C=C(C)/C=C/C=C(C)/C=C/C2=C(C)CCCC2(C)C)cc1 | 
 | inactive | COc1ccc(CC(=O)Nc2ccc(O)cc2)cc1 | 
 | inactive | C=CC(=O)Nc1ccc(O)cc1 | 
Active |  | COc1cccc(NC(=O)/C=C(C)/C=C/C=C(C)/C=C/C2=C(C)CCCC2(C)C)c1 | 
Active |  | CC1=C(/C=C/C(C)=C/C=C/C(C)=C/C(=O)NCc2ccc(Oc3ccccc3)cc2)C(C)(C)CCC1 | 
 | inactive | CCCCC(=O)Nc1ccc(O)cc1 | 
 | inactive | COc1ccc(CCCC(=O)Nc2ccc(O)cc2)cc1 | 
Active |  | COc1ccccc1CNC(=O)/C=C(C)/C=C/C=C(C)/C=C/C1=C(C)CCCC1(C)C | 
 | inactive | O=C(CCc1ccccc1)Nc1ccc(O)cc1 | 
 |  | CC1=C(/C=C/C(C)=C/C=C/C(C)=C/C(=O)Nc2ccc(O)cc2)C(C)(C)CCC1 | fold change (FC) [8]: 3; Activity [7]: Active; Activity [5]: inactive
 | inactive | O=C(CCCCc1ccccc1)Nc1ccc(O)cc1 | 
Active |  | CC1=C(/C=C/C(C)=C/C=C/C(C)=C/C(=O)NCc2ccccc2)C(C)(C)CCC1 | 
Active |  | CC1=C(/C=C/C(C)=C/C=C/C(C)=C/C(=O)NCc2ccc3c(c2)OCO3)C(C)(C)CCC1 | 
Active |  | COc1cc(NC(=O)/C=C(C)/C=C/C=C(C)/C=C/C2=C(C)CCCC2(C)C)cc(OC)c1OC | 
 | inactive | CC(C)CCC(=O)Nc1ccc(O)cc1 | 
Active |  | CC1=C(/C=C/C(C)=C/C=C/C(C)=C/C(=O)N2CCCC3CCCCC32)C(C)(C)CCC1 (stereo not drawn) | 
Active |  | CC1=C(/C=C/C(C)=C/C=C/C(C)=C/C(=O)NC2CC2)C(C)(C)CCC1 | 

Activity [1] | Activity [2] | SMILES | further results
 | inactive | COc1ccc(CCC(=O)Nc2ccc(O)cc2)cc1 | 
 | inactive | CC(C)(C)CC(=O)Nc1ccc(O)cc1 | 
Active |  | CC1=C(/C=C/C(C)=C/C=C/C(C)=C/C(=O)NC2CCCCC2)C(C)(C)CCC1 | 
Active |  | CC1=C(/C=C/C(C)=C/C=C/C(C)=C/C(=O)N2CCS(=O)(=O)CC2)C(C)(C)CCC1 | 
Active |  | CC1=C(/C=C/C(C)=C/C=C/C(C)=C/C(=O)Nc2ccc(OCC(=O)N(C)C)cc2)C(C)(C)CCC1 | 
Active |  | CC1=C(/C=C/C(C)=C/C=C/C(C)=C/C(=O)Nc2ccccc2)C(C)(C)CCC1 | 
Active |  | CC1=C(/C=C/C(C)=C/C=C/C(C)=C/C(=O)N2CCC(CCO)CC2)C(C)(C)CCC1 | 
 | inactive | CC(C)=CC(=O)Nc1ccc(O)cc1 | 
 | inactive | O=C(CCCc1ccccc1)Nc1ccc(O)cc1 | 
Active |  | CC1=C(/C=C/C(C)=C/C=C/C(C)=C/C(=O)N2CCOCC2)C(C)(C)CCC1 | Kd [3]: 227 nM; Ratio EC50 [4]: 2; Activity [5]: Active; EC50 [6]: 154 nM
Active |  | CC1=C(/C=C/C(C)=C/C=C/C(C)=C/C(=O)NCc2ccc(F)cc2)C(C)(C)CCC1 | 
Active |  | COc1ccc(NC(=O)/C=C(C)/C=C/C=C(C)/C=C/C2=C(C)CCCC2(C)C)cc1 | 
Active |  | CC1=C(/C=C/C(C)=C/C=C/C(C)=C/C(=O)NCC2CC2)C(C)(C)CCC1 | 
 | inactive | O=C(CCCCCc1ccccc1)Nc1ccc(O)cc1 | 
Active |  | CC1=C(/C=C/C(C)=C/C=C/C(C)=C/C(=O)NCc2ccc(Cl)cc2)C(C)(C)CCC1 | 
Active |  | CC1=C(/C=C/C(C)=C/C=C/C(C)=C/C(=O)Nc2ccc(OCC(=O)NCCO)cc2)C(C)(C)CCC1 | 
Active |  | CC1=C(/C=C/C(C)=C/C=C/C(C)=C\C(=O)Nc2ccc(O)cc2)C(C)(C)CCC1 | Activity [5]: Active
Active |  | CC1=C(/C=C/C(C)=C/C=C/C(C)=C/C(=O)Nc2ccc3c(c2)OCO3)C(C)(C)CCC1 | 
Active |  | CC1=C(/C=C/C(C)=C/C=C/C(C)=C/C(=O)N2CCC(F)(F)CC2)C(C)(C)CCC1 | 
Active |  | COc1cccc(CNC(=O)/C=C(C)/C=C/C=C(C)/C=C/C2=C(C)CCCC2(C)C)c1 | 
Active |  | COc1ccc(CNC(=O)/C=C(C)/C=C/C=C(C)/C=C/C2=C(C)CCCC2(C)C)cc1 | 
Active |  | CC1=C(/C=C/C(C)=C/C=C/C(C)=C/C(=O)N2CCCOCC2)C(C)(C)CCC1 | 
Active |  | CCOC(=O)CNC(=O)/C=C(C)/C=C/C=C(C)/C=C/C1=C(C)CCCC1(C)C | 
